# According to ChEMBL document CHEMBL4715713, “Novel anticancer oridonin derivatives possessing a diazen-1-ium-1,2-diolate nitric oxide donor moiety: Design, synthesis, biological evaluation and nitric oxide release studies” (Bioorg Med Chem Lett, 2016):
# Structures can show the parent of a compound that is named as a salt.
# Assays:
# [1] = system: Bel-7402; test: Antiproliferative activity against human Bel-7402 cells assessed as reduction in cell viability at 1 uM incubated for 72 hrs by MTT assay relative to control; format: functional
# [2] = system: Bel-7402; test: Antiproliferative activity against human Bel-7402 cells assessed as reduction in cell viability at 10 uM incubated for 72 hrs by MTT assay relative to control; format: functional
# [3] = system: Bel-7402; test: Antiproliferative activity against human Bel-7402 cells assessed as reduction in cell viability incubated for 72 hrs by MTT assay; format: functional, cell-based; details: Bel-7402, 72 h
# How it was run: (§1)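 Cells were exposed to a range of test concentrations for 72 h and viability was read by MTT. IC50 values were taken from the concentration-response data, and means ± SD are from n = 3.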
# [4] = Prodrug release in human Bel-7402 cells assessed as NO release by measuring increase in nitrite/nitrate production at 50 uM measured upto 24 hrs by Griess reagent based assay; format: ADME, cell-based; details: bel-7402, 24 h
# How it was run: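 Bel-7402 cells were seeded at 15,000/mL and treated in triplicate with each compound at 50 µM for varying times. Nitrate/nitrite in the cell lysates was determined by the Griess assay. Values are the mean of three independent experiments.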
# [5] = system: A549; test: Antiproliferative activity against human A549 cells assessed as reduction in cell viability incubated for 72 hrs by MTT assay; format: functional, cell-based; details: A549, 72 h; how it was run: as §1
# [6] = system: HepG2; test: Antiproliferative activity against human HepG2 cells assessed as reduction in cell viability incubated for 72 hrs by MTT assay; format: functional, cell-based; details: HepG2, 72 h; how it was run: as §1
# [7] = system: HeLa; test: Antiproliferative activity against human HeLa cells assessed as reduction in cell viability incubated for 72 hrs by MTT assay; format: functional, cell-based; how it was run: as §1
# [8] = system: K562; test: Antiproliferative activity against human K562 cells assessed as reduction in cell viability incubated for 72 hrs by MTT assay; format: functional, cell-based; details: K562, 72 h; how it was run: as §1
# [9] = system: Bel-7402; test: Induction of apoptosis in human Bel-7402 cells assessed as apoptotic cells at 2.5 uM incubated for 36 hrs by Annexin V-FITC and PI staining based flow cytometry analysis (reference value: 6.20%); format: functional
# [10] = system: Bel-7402; test: Induction of cell cycle arrest in human Bel-7402 cells assessed as accumulation in G1 phase at 0.625 uM incubated for 36 hrs by PI staining based flow cytometry analysis (reference value: 74.01 %); format: functional
# [11] = system: Bel-7402; test: Induction of cell cycle arrest in human Bel-7402 cells assessed as accumulation in G2 phase at 0.625 uM incubated for 36 hrs by PI staining based flow cytometry analysis (reference value: 6.31 %); format: functional
# [12] = system: Bel-7402; test: Induction of cell cycle arrest in human Bel-7402 cells assessed as accumulation in S phase at 0.625 uM incubated for 36 hrs by PI staining based flow cytometry analysis (reference value: 19.68 %); format: functional
# [13] = system: Bel-7402; test: Induction of cell cycle arrest in human Bel-7402 cells assessed as accumulation in G1 phase at 1.25 uM incubated for 36 hrs by PI staining based flow cytometry analysis (reference value: 74.01 %); format: functional
# [14] = system: Bel-7402; test: Induction of cell cycle arrest in human Bel-7402 cells assessed as accumulation in G2 phase at 1.25 uM incubated for 36 hrs by PI staining based flow cytometry analysis (reference value: 6.31 %); format: functional
# [15] = system: Bel-7402; test: Induction of cell cycle arrest in human Bel-7402 cells assessed as accumulation in S phase at 1.25 uM incubated for 36 hrs by PI staining based flow cytometry analysis (reference value: 19.68 %); format: functional
# [16] = system: Bel-7402; test: Induction of cell cycle arrest in human Bel-7402 cells assessed as accumulation in G1 phase at 2.5 uM incubated for 36 hrs by PI staining based flow cytometry analysis (reference value: 74.01 %); format: functional
# [17] = system: Bel-7402; test: Induction of cell cycle arrest in human Bel-7402 cells assessed as accumulation in G2 phase at 2.5 uM incubated for 36 hrs by PI staining based flow cytometry analysis (reference value: 6.31 %); format: functional
# [18] = system: Bel-7402; test: Induction of cell cycle arrest in human Bel-7402 cells assessed as accumulation in S phase at 2.5 uM incubated for 36 hrs by PI staining based flow cytometry analysis (reference value: 19.68 %); format: functional
# [19] = system: Bel-7402; test: Induction of cell cycle arrest in human Bel-7402 cells assessed as increase in accumulation in S phase incubated for 36 hrs by PI staining based flow cytometry analysis; format: functional; details: dose 0.625-2.5 µM
# [20] = system: Bel-7402; test: Antiproliferative activity against human Bel-7402 cells assessed as reduction in cell viability incubated for 72 hrs in presence of O2-Chloromethyl-1-( morpholin -1-yl)diazen-1-ium-1,2-diolate by MTT assay; format: functional, cell-based; details: Bel-7402, 72 h
IC50 [3],Drug metabolism [4],SMILES,inhibition at 1 µM [1],inhibition at 10 µM [2],further results
7.12 µM,,C=C1C(=O)[C@]23[C@H](O)[C@H]1CC[C@H]2[C@@]12CO[C@]3(O)[C@@H](O)[C@@H]1C(C)(C)CC[C@@H]2O [ORIDONIN],29.9%,93.6%,
2.53 µM,,C=C1C(=O)[C@]23[C@H](OC(=O)CCCC(=O)OCO/N=[N+](\[O-])N4CCOCC4)[C@H]1CC[C@H]2[C@@]12CO[C@@]3(O)[C@@H](O)[C@@H]1C(C)(C)CC[C@@H]2O,83.8%,92.7%,
17 µM,Metabolite_Detected,C=C1C(=O)[C@]23[C@H](OC(=O)CCCC(=O)OCO/N=[N+](\[O-])N4CCCC4)[C@H]1CC[C@H]2[C@@]12CO[C@@]3(O)[C@@H](O)[C@@H]1C(C)(C)CCC2=O,13.5%,93.9%,
3.26 µM,,C=C1C(=O)[C@]23[C@H](OC(=O)CCC(=O)OCO/N=[N+](\[O-])N4CCOCC4)[C@H]1CC[C@H]2[C@@]12CO[C@@]3(O)[C@@H](O)[C@@H]1C(C)(C)CCC2=O,71.3%,93.1%,
2.75 µM,Metabolite_Detected,C=C1C(=O)[C@]23[C@H](OC(=O)CCC(=O)OCO/N=[N+](\[O-])N4CCOCC4)[C@H]1CC[C@H]2[C@@]12CO[C@@]3(O)[C@@H](O)[C@@H]1C(C)(C)CC[C@@H]2O,88.5%,93.3%,
13.3 µM,Metabolite_Detected,C=C1C(=O)[C@]23[C@H](OC(=O)CCC(=O)OCO/N=[N+](\[O-])N4CCCC4)[C@H]1CC[C@H]2[C@@]12CO[C@@]3(O)[C@@H](O)[C@@H]1C(C)(C)CC[C@@H]2O,15.9%,93.2%,
1.84 µM,Metabolite_Detected,C=C1C(=O)[C@]23[C@H](OC(=O)CCCC(=O)OCO/N=[N+](\[O-])N4CCOCC4)[C@H]1CC[C@H]2[C@@]12CO[C@@]3(O)[C@@H](O)[C@@H]1C(C)(C)CCC2=O,87.8%,93.9%,IC50 [5]: 1.13 µM; IC50 [6]: 2.57 µM; IC50 [7]: 2.46 µM; IC50 [8]: 8.48 µM; Activity [9]: 51.91%; Activity [10]: 68.47%; Activity [11]: 5.1%; Activity [12]: 26.42%; Activity [13]: 66.35%; Activity [14]: 3.66%; Activity [15]: 29.99%; Activity [16]: 58.98%; Activity [17]: 4.8%; Activity [18]: 36.22%; Activity [19]: Dose-dependent effect
9.07 µM,,C=C1C(=O)[C@]23[C@H](OC(=O)CCC(=O)O)[C@H]1CC[C@H]2[C@@]12CO[C@@]3(O)[C@@H](O)[C@@H]1C(C)(C)CCC2=O,,,IC50 [20]: 5.28 µM
14.6 µM,,C=C1C(=O)[C@]23[C@H](OC(=O)CCC(=O)OCO/N=[N+](\[O-])N4CCCC4)[C@H]1CC[C@H]2[C@@]12CO[C@@]3(O)[C@@H](O)[C@@H]1C(C)(C)CCC2=O,24.2%,93.6%,
3.03 µM,,C=C1C(=O)[C@]23[C@H](OC(=O)CCC(=O)OCO/N=[N+](\[O-])N4CCOCC4)[C@H]1CC[C@H]2[C@@]12CO[C@@]3(O)[C@@H](O)[C@@H]1C(C)(C)CC[C@@H]2OC(C)=O,85.8%,94.5%,
0.83 µM,,COc1cccc2c1C(=O)c1c(O)c3c(c(O)c1C2=O)C[C@@](O)(C(=O)CO)C[C@@H]3O[C@H]1C[C@H](N)[C@H](O)[C@H](C)O1 [DOXORUBICIN HYDROCHLORIDE],,,
10.9 µM,,C=C1C(=O)[C@]23[C@H](OC(=O)CCCC(=O)OCO/N=[N+](\[O-])N4CCCC4)[C@H]1CC[C@H]2[C@@]12CO[C@@]3(O)[C@@H](O)[C@@H]1C(C)(C)CC[C@@H]2O,26.1%,93.4%,

SMILES,IC50 [3],Drug metabolism [4],inhibition at 1 µM [1],inhibition at 10 µM [2],further results
[O-]/[N+](=N\OCCl)N1CCOCC1,24.6 µM,,,,
